{"source": "paper PMC8923061", "about": "(ACS Pharmacology & Translational Science, 2022)", "key": {"CaV3.3": {"target": "CaV3.3 (Homo sapiens, UniProt Q9P0X4)", "sequence (Q9P0X4 whole entry)": "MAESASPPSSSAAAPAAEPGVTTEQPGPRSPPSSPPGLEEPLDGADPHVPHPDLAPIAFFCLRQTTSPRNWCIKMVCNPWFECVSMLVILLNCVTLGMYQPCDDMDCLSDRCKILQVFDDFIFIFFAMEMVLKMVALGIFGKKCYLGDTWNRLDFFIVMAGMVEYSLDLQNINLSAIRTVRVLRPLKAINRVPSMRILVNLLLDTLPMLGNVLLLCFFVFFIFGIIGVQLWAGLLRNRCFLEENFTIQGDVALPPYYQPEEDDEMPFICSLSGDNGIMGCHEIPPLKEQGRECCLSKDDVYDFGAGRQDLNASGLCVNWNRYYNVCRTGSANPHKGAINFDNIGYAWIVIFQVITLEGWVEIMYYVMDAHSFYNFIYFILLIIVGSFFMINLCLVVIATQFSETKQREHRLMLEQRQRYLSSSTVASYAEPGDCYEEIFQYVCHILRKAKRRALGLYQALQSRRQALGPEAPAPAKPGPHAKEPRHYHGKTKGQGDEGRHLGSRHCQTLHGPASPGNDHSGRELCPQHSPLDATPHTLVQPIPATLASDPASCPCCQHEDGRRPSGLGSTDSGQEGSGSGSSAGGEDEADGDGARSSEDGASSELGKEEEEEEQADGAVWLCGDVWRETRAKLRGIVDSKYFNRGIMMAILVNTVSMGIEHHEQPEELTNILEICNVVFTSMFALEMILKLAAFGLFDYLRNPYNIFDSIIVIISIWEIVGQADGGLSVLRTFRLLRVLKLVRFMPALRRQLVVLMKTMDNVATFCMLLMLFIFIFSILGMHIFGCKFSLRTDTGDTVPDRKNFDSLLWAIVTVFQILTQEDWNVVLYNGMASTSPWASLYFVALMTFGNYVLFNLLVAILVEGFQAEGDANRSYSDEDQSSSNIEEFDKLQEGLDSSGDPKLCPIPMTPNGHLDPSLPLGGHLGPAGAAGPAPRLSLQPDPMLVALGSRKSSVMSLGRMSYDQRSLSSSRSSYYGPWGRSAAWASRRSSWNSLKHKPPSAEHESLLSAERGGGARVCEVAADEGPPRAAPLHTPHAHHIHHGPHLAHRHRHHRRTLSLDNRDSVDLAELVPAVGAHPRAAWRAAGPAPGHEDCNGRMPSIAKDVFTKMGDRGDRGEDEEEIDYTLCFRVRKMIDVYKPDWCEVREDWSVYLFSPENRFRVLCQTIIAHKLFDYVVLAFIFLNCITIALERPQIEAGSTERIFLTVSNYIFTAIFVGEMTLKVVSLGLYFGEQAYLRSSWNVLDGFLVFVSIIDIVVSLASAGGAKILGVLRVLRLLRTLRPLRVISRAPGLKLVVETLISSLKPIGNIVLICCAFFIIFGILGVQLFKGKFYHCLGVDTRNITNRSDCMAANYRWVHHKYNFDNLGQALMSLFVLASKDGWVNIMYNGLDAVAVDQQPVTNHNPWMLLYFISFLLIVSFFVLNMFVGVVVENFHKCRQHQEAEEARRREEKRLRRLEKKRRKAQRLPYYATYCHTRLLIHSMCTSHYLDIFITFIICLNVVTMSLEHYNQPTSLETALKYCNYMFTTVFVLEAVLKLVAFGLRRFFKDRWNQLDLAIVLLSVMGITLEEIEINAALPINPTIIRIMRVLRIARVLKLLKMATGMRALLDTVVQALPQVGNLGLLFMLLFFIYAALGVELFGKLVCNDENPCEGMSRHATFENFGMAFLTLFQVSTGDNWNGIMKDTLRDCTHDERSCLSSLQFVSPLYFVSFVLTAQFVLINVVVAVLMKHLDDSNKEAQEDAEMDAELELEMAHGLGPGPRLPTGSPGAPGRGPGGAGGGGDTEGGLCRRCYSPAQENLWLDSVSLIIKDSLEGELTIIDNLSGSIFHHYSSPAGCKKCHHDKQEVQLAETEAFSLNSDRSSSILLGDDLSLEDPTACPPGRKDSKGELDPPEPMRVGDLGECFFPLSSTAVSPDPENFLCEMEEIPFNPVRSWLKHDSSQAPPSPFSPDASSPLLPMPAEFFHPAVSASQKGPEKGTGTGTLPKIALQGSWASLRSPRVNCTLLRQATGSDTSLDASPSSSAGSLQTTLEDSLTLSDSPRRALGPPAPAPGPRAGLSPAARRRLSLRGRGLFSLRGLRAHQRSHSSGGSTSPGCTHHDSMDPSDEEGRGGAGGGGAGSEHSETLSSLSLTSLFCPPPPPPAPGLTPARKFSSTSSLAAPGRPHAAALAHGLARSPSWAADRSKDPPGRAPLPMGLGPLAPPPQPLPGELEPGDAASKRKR", "assay": "cell-based", "type": "cell-based", "conditions": "for potentiator activity at CaV3.3: GCaMP6s-CAAX FLIPR, CRC, EC10 KCl"}, "CaV3.1": {"target": "CaV3.1 (Homo sapiens, UniProt O43497)", "sequence (O43497 whole entry)": "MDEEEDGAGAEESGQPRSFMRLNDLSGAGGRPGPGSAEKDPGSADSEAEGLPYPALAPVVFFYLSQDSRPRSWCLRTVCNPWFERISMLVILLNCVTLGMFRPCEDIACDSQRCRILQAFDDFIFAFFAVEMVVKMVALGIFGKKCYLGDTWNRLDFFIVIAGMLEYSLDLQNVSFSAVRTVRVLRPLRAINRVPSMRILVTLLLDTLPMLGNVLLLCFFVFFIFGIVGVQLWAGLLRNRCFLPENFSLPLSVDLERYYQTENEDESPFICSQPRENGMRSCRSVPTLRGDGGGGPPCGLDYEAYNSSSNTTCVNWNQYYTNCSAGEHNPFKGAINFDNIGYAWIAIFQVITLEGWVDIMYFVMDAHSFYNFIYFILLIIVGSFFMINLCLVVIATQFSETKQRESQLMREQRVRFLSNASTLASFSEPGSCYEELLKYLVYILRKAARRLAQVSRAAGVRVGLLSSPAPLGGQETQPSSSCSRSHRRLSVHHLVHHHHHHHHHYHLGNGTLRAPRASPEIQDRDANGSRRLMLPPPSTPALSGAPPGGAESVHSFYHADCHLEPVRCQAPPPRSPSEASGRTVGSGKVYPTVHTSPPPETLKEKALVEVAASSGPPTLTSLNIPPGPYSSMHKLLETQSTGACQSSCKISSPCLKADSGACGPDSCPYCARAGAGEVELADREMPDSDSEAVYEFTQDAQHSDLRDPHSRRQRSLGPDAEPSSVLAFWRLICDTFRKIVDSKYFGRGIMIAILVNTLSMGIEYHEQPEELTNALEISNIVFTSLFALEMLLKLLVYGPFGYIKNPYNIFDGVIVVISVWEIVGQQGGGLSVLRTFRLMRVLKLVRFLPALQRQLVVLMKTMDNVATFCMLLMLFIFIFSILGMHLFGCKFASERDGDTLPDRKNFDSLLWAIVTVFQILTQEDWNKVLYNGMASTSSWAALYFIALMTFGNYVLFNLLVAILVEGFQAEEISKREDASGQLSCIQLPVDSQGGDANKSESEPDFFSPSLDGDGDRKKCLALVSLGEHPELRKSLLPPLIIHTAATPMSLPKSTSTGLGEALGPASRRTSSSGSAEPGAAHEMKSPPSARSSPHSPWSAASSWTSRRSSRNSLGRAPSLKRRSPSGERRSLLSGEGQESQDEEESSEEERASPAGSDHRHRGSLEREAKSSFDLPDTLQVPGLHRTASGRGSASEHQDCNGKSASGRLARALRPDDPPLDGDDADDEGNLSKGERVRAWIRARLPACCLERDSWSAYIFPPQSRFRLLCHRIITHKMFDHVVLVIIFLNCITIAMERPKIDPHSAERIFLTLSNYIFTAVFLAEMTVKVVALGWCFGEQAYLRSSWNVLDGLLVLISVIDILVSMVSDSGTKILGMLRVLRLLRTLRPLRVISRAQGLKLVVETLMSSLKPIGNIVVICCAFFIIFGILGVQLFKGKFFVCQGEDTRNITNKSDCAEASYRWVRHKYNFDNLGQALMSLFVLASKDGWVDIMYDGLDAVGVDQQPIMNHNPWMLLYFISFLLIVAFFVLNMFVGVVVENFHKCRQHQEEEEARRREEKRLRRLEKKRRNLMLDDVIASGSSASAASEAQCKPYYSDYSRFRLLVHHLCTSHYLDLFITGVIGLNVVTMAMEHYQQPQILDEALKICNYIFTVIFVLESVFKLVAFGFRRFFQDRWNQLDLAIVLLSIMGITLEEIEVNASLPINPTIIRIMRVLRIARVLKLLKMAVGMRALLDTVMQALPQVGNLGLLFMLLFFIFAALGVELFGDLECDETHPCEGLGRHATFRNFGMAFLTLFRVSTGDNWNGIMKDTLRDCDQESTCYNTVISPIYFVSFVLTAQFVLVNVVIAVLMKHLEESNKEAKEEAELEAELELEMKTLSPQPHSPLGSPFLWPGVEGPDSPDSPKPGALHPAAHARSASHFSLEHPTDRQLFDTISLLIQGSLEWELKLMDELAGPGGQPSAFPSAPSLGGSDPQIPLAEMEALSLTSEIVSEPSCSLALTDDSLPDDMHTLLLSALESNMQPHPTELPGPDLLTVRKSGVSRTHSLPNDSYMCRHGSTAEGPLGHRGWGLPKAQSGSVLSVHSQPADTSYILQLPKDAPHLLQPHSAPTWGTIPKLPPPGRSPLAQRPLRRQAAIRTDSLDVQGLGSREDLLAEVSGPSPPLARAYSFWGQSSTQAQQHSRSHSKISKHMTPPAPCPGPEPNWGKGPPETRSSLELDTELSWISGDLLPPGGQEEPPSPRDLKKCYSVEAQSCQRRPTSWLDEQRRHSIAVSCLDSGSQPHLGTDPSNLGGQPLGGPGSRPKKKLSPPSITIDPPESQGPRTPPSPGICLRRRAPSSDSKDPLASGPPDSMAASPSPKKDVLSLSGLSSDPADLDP", "type": "cell-based", "conditions": "GCaMP6s-CAAX FLIPR, CRC, low CaCl2", "summary_of_the_method": "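HEK293 cells co-expressing CaV3.1, Kir2.3 and GCaMP6s-CAAX in DMEM/F-12 GlutaMAX + 10% FBS + 1.25 μg/mL puromycin. Induced with 1 μg/mL doxycycline, seeded at 16k/well on poly-D-lysine and grown 2 days at 37 °C. Equilibrated ~60 min at room temperature in the dark in buffer (133 mM NaCl, 10 HEPES, 10 glucose, 4 KCl, 1 CaCl2, pH 7.3). Stimulated with 1.5 mM (low) or 5.0 mM (high) CaCl2 on FLIPR Tetra at room temperature; peak over baseline used.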"}, "CaV3.2": {"target": "CaV3.2 (Homo sapiens, UniProt O95180)", "type": "cell-based", "conditions": "GCaMP6s-CAAX FLIPR, CRC, EC10 KCl", "summary_of_the_method": "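Inducible HEK293 CaV3.2/Kir2.3/GCaMP6s-CAAX cells, with no antibiotics in assay plates. Doxycycline (1 μg/mL) induction, 16k/well, 2 days at 37 °C, then ~60 min at room temperature in buffer of 133 mM NaCl, 10 HEPES, 10 glucose, 4 KCl, 1 CaCl2, pH 7.3. […] Peak response over baseline after each addition.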"}, "LPA1 receptor": {"target": "LPA1 receptor (Cricetulus griseus, UniProt G3HUC7)", "sequence (G3HUC7 1-364)": "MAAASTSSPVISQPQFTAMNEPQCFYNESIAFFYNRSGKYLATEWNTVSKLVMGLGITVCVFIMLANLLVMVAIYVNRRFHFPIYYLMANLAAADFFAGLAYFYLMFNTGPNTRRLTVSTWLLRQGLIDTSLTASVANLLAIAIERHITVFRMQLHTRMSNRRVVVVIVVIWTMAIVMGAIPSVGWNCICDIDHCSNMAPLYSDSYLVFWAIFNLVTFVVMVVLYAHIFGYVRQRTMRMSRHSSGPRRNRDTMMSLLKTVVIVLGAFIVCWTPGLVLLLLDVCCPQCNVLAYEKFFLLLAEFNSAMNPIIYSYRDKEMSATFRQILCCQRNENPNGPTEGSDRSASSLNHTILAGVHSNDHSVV", "type": "cell-based, Chinese hamster", "conditions": "CHOK1/Gα15/GCaMP6s-CAAX"}, "C3a receptor": {"target": "C3a receptor (Cricetulus griseus, UniProt A0A061I1T5)", "type": "cell-based, Chinese hamster", "conditions": "read-out: EC50, increase in fluorescence (C3a receptor); CHOK1/Gα15/GCaMP6s-CAAX", "summary_of_the_method": "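CHOK1-Gα15 cells stably expressing GCaMP6s-CAAX, kept in F-12K + 10% FBS with hygromycin (100 μg/mL) and G-418 (700 μg/mL). Seeded at 16k/well and grown 2 days at 37 °C. Buffer was HBSS + 20 mM HEPES + 0.1% fatty-acid-free BSA, pH 7.3; 30 min at 37 °C in the dark. FLIPR Tetra at 37 °C: ex 470-495/em 515-575 nm, 1 Hz, two additions. Agonist was hC3a; antagonist mode used 20 nM hC3a. Peak over baseline, scaled from buffer (0%) to saturating agonist (100%). Four replicates, two experiments.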"}}, "note": "Counter-ions that a name gives are not always drawn. Like-named read-outs stand apart in the source and are kept apart here."}
{"compound": "O=C1N=C2C=CC=CN2C12Cc1ccccc1C2", "note": "[ST-101]", "values": [{"measurement": "potentiator activity at CaV3.3", "setting": "CaV3.3", "result": "neither SAK3 (Figure 3D) nor ST-101 (Supporting Information Figure S3) displayed potentiator activity"}, {"measurement": "potentiator activity at CaV3.1", "setting": "CaV3.1", "result": "neither SAK3 (Figure 3D) nor ST-101 (Supporting Information Figure S3) displayed potentiator activity"}, {"measurement": "potentiator activity at CaV3.2", "setting": "CaV3.2", "result": "neither SAK3 (Figure 3D) nor ST-101 (Supporting Information Figure S3) displayed potentiator activity"}]}
{"compound": "Cc1noc(-c2ccc(-c3ccc(CC(=O)O)cc3)cc2)c1NC(=O)O[C@H](C)c1ccccc1", "note": "[AM095]", "values": [{"measurement": "IC50", "setting": "LPA1 receptor; read-out: IC50, block of LPA1-mediated signal, EC80 agonist", "result": "240 ± 20", "unit": "nM"}]}
{"compound": "CCOC(=O)C1=C(N2CCCCC2)C2(CC1=O)C(=O)N=C1C(C)=CC=CN12", "note": "(centres unmarked) [SAK3]", "values": [{"measurement": "potentiator activity at CaV3.3", "setting": "CaV3.3", "result": "neither SAK3 (Figure 3D) nor ST-101 (Supporting Information Figure S3) displayed potentiator activity"}, {"measurement": "potentiator activity at CaV3.1", "setting": "CaV3.1", "result": "neither SAK3 (Figure 3D) nor ST-101 (Supporting Information Figure S3) displayed potentiator activity"}, {"measurement": "potentiator activity at CaV3.2", "setting": "CaV3.2", "result": "neither SAK3 (Figure 3D) nor ST-101 (Supporting Information Figure S3) displayed potentiator activity"}]}
{"compound": "COC(=O)C1=C(C)NC(C)=C(C(=O)OC(C)(C)CN(C)CCC(c2ccccc2)c2ccccc2)C1c1cccc([N+](=O)[O-])c1", "note": "(centres unmarked) [lercanidipine hydrochloride]", "values": [{"measurement": "IC50", "setting": "CaV3.3", "result": 410, "unit": "nM"}]}
{"compound": "Fc1ccc(C(c2ccc(F)cc2)N2CCN(C/C=C/c3ccccc3)CC2)cc1", "note": "[flunarizine dihydrochloride]", "values": [{"measurement": "IC50", "setting": "CaV3.3", "result": 1200, "unit": "nM"}]}
{"compound": "CC(C)c1ccc(CC(=O)N[C@H](C)c2ccc(OCC(F)(F)F)cn2)cc1", "note": "[mk-8998]", "values": [{"measurement": "IC50", "setting": "CaV3.3", "result": 37, "unit": "nM"}]}
{"compound": "CN(C)C(=O)C(CCN1CCC(O)(c2ccc(Cl)cc2)CC1)(c1ccccc1)c1ccccc1", "note": "[loperamide hydrochloride]", "values": [{"measurement": "IC50", "setting": "CaV3.3", "result": 1300, "unit": "nM"}]}
{"compound": "lysoPA18:1", "values": [{"measurement": "EC50", "setting": "LPA1 receptor; read-out: EC50, increase in fluorescence (LPA1 receptor agonist)", "result": "1010 ± 190", "unit": "nM"}]}
{"compound": "human C3a [hC3a]", "values": [{"measurement": "EC50", "setting": "C3a receptor", "result": "4.5 ± 0.5", "unit": "nM"}]}
{"compound": "CC1=C(C(=O)OC(C)C)C(c2cccc([N+](=O)[O-])c2)C(C(=O)OC2CN(C(c3ccccc3)c3ccccc3)C2)=C(N)N1", "note": "(centres unmarked) [azelnidipine]", "values": [{"measurement": "IC50", "setting": "CaV3.3", "result": 26000, "unit": "nM"}]}
{"compound": "CCOC(=O)Nc1ccc(NCc2ccc(F)cc2)nc1N", "note": "[flupirtine maleate]", "values": [{"measurement": "IC50", "setting": "CaV3.3", "result": 3500, "unit": "nM"}]}
{"compound": "CCOC(=O)Nc1ccc(NCc2ccc(F)cc2)cc1N", "note": "[retigabine]", "values": [{"measurement": "IC50", "setting": "CaV3.3", "result": 9400, "unit": "nM"}]}
{"compound": "CCOC(=O)C1=C(C)NC(C)=C(C(=O)OC)C1c1cccc([N+](=O)[O-])c1", "note": "(centres unmarked) [nitrendipine]", "values": [{"measurement": "IC50", "setting": "CaV3.3", "result": 18000, "unit": "nM"}]}
{"compound": "C[C@@H](NC(=O)Cc1ccc(C2CC2)cc1)c1ccc(OCC(F)(F)F)cn1", "note": "[tta-a2]", "values": [{"measurement": "effect on KCl-induced CaV3.3-dependent fluorescence signal", "setting": "CaV3.3", "result": "blocked"}, {"measurement": "IC50", "setting": "CaV3.3; read-out: IC50 against CaV3.3", "result": 53, "unit": "nM"}]}
{"compound": "COC(=O)C1=C(C)NC(C)=C(C(=O)OCCN(C)Cc2ccccc2)C1c1cccc([N+](=O)[O-])c1", "note": "(centres unmarked) [nicardipine hydrochloride]", "values": [{"measurement": "IC50", "setting": "CaV3.3", "result": 2100, "unit": "nM"}]}
